Experiments:
Assay type in all cases: functional
Malme-3M = experiment: Growth inhibition of human MALME-3M cells at 10 uM relative to control; details: values are per cent of control
Procedure, shortened: (§1)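 Single-dose preliminary screen in the NCI human cancer cell line panel, run by the NIH. Percent inhibition of cell line growth was calculated by comparison with untreated samples.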

SK-MEL-2 = experiment: Growth inhibition of human SK-MEL-2 cells at 10 uM relative to control; details: values are per cent of control; procedure, shortened: as §1
SK-MEL-28 = experiment: Growth inhibition of human SK-MEL-28 cells at 10 uM relative to control; details: values are per cent of control; procedure, shortened: as §1
SK-MEL-5 = experiment: Growth inhibition of human SK-MEL-5 cells at 10 uM relative to control; details: values are per cent of control; procedure, shortened: as §1
UACC-257 = experiment: Growth inhibition of human UACC257 cells at 10 uM relative to control; details: values are per cent of control
Procedure, shortened: (§2)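 Single-dose NCI human tumour cell line screen, run by the NIH. Percent inhibition of cell line growth was calculated by comparison with untreated samples.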

UACC-62 = experiment: Growth inhibition of human UACC62 cells at 10 uM relative to control; details: values are per cent of control; procedure, shortened: as §2
DU-145 = experiment: Growth inhibition of human DU145 cells at 10 uM relative to control; details: values are per cent of control; procedure, shortened: as §1
PC-3 = experiment: Growth inhibition of human PC3 cells at 10 uM relative to control; details: values are per cent of control; procedure, shortened: as §1
SF-268 = experiment: Growth inhibition of human SF268 cells at 10 uM relative to control; details: values are per cent of control; procedure, shortened: as §1
SF-295 = experiment: Growth inhibition of human SF295 cells at 10 uM relative to control; details: values are per cent of control; procedure, shortened: as §1
SF-539 = experiment: Growth inhibition of human SF539 cells at 10 uM relative to control; details: values are per cent of control; procedure, shortened: as §1
SNB-19 = experiment: Growth inhibition of human SNB19 cells at 10 uM relative to control; details: values are per cent of control; procedure, shortened: as §1
SNB-75 = experiment: Growth inhibition of human SNB75 cells at 10 uM relative to control; details: values are per cent of control; procedure, shortened: as §2
U-251 = experiment: Growth inhibition of human U251 cells at 10 uM relative to control; details: values are per cent of control; procedure, shortened: as §2
cells [1] = details: Homo sapiens, Cancer cell lines
cells [2] = details: Homo sapiens, Cancer cell lines; remark: listed apart in the source
Leukemia cell = experiment: cells; details: Homo sapiens
cells [3] = details: Homo sapiens, Cancer cell lines; remark: listed apart in the source
Melanoma cell = experiment: cells; details: Homo sapiens
cells [4] = details: Homo sapiens, Cancer cell lines; remark: listed apart in the source
cells [5] = details: Homo sapiens, Cancer cell lines; remark: listed apart in the source
A549 = experiment: Growth inhibition of human A549 cells at 10 uM relative to control; details: values are per cent of control; procedure, shortened: as §1
EKVX = experiment: Growth inhibition of human EKVX cells at 10 uM relative to control; details: values are per cent of control; procedure, shortened: as §1
HOP-62 = experiment: Growth inhibition of human HOP62 cells at 10 uM relative to control; details: values are per cent of control; procedure, shortened: as §1
HOP-92 = experiment: Growth inhibition of human HOP92 cells at 10 uM relative to control; details: values are per cent of control; procedure, shortened: as §1
NCI-H226 = experiment: Growth inhibition of human NCI-H226 cells at 10 uM relative to control; details: values are per cent of control; procedure, shortened: as §1
NCI-H23 = experiment: Growth inhibition of human NCI-H23 cells at 10 uM relative to control; details: values are per cent of control; procedure, shortened: as §1
NCI-H322M = experiment: Growth inhibition of human NCI-H322M cells at 10 uM relative to control; details: values are per cent of control; procedure, shortened: as §1
NCI-H460 = experiment: Growth inhibition of human NCI-H460 cells at 10 uM relative to control; details: values are per cent of control; procedure, shortened: as §1
NCI-H522 = experiment: Growth inhibition of human NCI-H522 cells at 10 uM relative to control; details: values are per cent of control; procedure, shortened: as §1
COLO 205 = experiment: Growth inhibition of human COLO205 cells at 10 uM relative to control; details: values are per cent of control; procedure, shortened: as §1
HCC 2998 = experiment: Growth inhibition of human HCC2998 cells at 10 uM relative to control; details: values are per cent of control; procedure, shortened: as §1

With O=C(/C=C/c1cn(CCc2ccccc2)nn1)NO as the molecule, how does the growth, % of control at 10 µM (Malme-3M) read?
Its growth, % of control at 10 µM is 15.9%.

What about the growth, % of control at 10 µM (SK-MEL-2) of the same molecule?
Its growth, % of control at 10 µM is 45.8%.

What about the growth, % of control at 10 µM (SK-MEL-28) of the same molecule?
The growth, % of control at 10 µM was 42.6%.

And the growth, % of control at 10 µM (SK-MEL-5)?
Its growth, % of control at 10 µM is 35.5%.

And the growth, % of control at 10 µM (UACC-257)?
The growth, % of control at 10 µM was 19.5%.

And the growth, % of control at 10 µM (UACC-62)?
The growth, % of control at 10 µM was 18.1%.

What about the growth, % of control at 10 µM (DU-145) of the same molecule?
Its growth, % of control at 10 µM is 35.5%.

What about the growth, % of control at 10 µM (PC-3) of the same molecule?
Its growth, % of control at 10 µM is 37.2%.

And the growth, % of control at 10 µM (SF-268)?
Its growth, % of control at 10 µM is 57.2%.

What about the growth, % of control at 10 µM (SF-295) of the same molecule?
The growth, % of control at 10 µM was 51.8%.

And the growth, % of control at 10 µM (SF-539)?
Its growth, % of control at 10 µM is 72.8%.

And the growth, % of control at 10 µM (SNB-19)?
Its growth, % of control at 10 µM is 90%.

And the growth, % of control at 10 µM (SNB-75)?
The growth, % of control at 10 µM was 35.1%.

And the growth, % of control at 10 µM (U-251)?
Its growth, % of control at 10 µM is 40.7%.

And the growth percent at 10 µM (cells [1])?
Its growth percent at 10 µM is 40%.

What about the inhibition at 10 µM (cells [2]) of the same molecule?
The inhibition at 10 µM was 48%.

What about the inhibition at 10 µM (Leukemia cell) of the same molecule?
Its inhibition at 10 µM is 7%.

What about the growth percent at 10 µM (cells [3]) of the same molecule?
The growth percent at 10 µM was 46%.

And the inhibition at 10 µM (Melanoma cell)?
Its inhibition at 10 µM is 33%.

And the inhibition at 10 µM (cells [4])?
Its inhibition at 10 µM is 58%.

What about the inhibition at 10 µM (cells [5]) of the same molecule?
The inhibition at 10 µM was 45%.

And the growth, % of control at 10 µM (A549)?
The growth, % of control at 10 µM was 54.2%.

What about the growth, % of control at 10 µM (EKVX) of the same molecule?
Its growth, % of control at 10 µM is 44.6%.

What about the growth, % of control at 10 µM (HOP-62) of the same molecule?
The growth, % of control at 10 µM was 13.3%.

And the growth, % of control at 10 µM (HOP-92)?
Its growth, % of control at 10 µM is -9.64%.

And the growth, % of control at 10 µM (NCI-H226)?
Its growth, % of control at 10 µM is 76.5%.

And the growth, % of control at 10 µM (NCI-H23)?
The growth, % of control at 10 µM was 68.4%.

And the growth, % of control at 10 µM (NCI-H322M)?
Its growth, % of control at 10 µM is 66%.

What about the growth, % of control at 10 µM (NCI-H460) of the same molecule?
The growth, % of control at 10 µM was 62.5%.

And the growth, % of control at 10 µM (NCI-H522)?
The growth, % of control at 10 µM was 27.7%.

What about the growth, % of control at 10 µM (COLO 205) of the same molecule?
Its growth, % of control at 10 µM is 53.9%.

What about the growth, % of control at 10 µM (HCC 2998) of the same molecule?
The growth, % of control at 10 µM was 69.2%.
